{"source": "paper PMC7935409", "about": "(Investigative radiology, 2020)", "system": "Male Wistar rats", "assay": "DEN model of hepatic fibrosis and inflammation, body weight and liver histology", "assay_type": "in vivo, rat", "conditions": "for collagen proportional area (CPA), Sirius Red: weekly 100 mg/kg i.p.", "in_short": "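Male Wistar rats (190–220 g at start) got weekly i.p. DEN 100 mg/kg in PBS for 4 weeks, or PBS only as controls, and were sampled 1 or 7 days after the last dose. Formalin-fixed, paraffin-embedded 5 μm liver sections were stained with H&E, Sirius Red, and fibrin antibody (1:25). A pathologist scored modified Ishak HAI; CPA was the % Sirius Red area. Values are mean ± standard error, compared by t-test.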", "data": [{"compound": "CCN(CC)N=O", "note": "[DEN, diethylnitrosamine]", "values": [{"measurement": "HAI score for inflammation (0 – 4)", "setting": "1 day post DEN", "value": "3.54 ± 0.14"}, {"measurement": "fibrin immunostaining, area stained", "setting": "1 day post DEN", "value": "3.56 ± 1.35"}, {"measurement": "fibrosis Ishak score (0 – 6)", "setting": "1 day post DEN", "value": "3.62 ± 0.31"}, {"measurement": "collagen proportional area (CPA), Sirius Red", "setting": "1 day post DEN", "value": "3.14 ± 1.27", "unit": "%"}, {"measurement": "HAI score for inflammation (0 – 4)", "setting": "7 days post DEN", "value": "1.61 ± 0.16"}, {"measurement": "fibrin immunostaining, area stained", "setting": "7 days post DEN", "value": "1.02 ± 0.58"}, {"measurement": "fibrosis Ishak score (0 – 6)", "setting": "7 days post DEN", "value": "3.82 ± 0.25"}, {"measurement": "collagen proportional area (CPA), Sirius Red", "setting": "7 days post DEN", "value": "3.30 ± 0.65", "unit": "%"}]}]}
